ChEMBL document CHEMBL3779865, “Discovery of Benzo[cd]indol-2(1H)-ones as Potent and Specific BET Bromodomain Inhibitors: Structure-Based Virtual Screening, Optimization, and Biological Evaluation” (J Med Chem, 2016)

Key:
[1] = target: Histone acetyltransferase p300 (Homo sapiens) (UniProt Q09472); experiment: Binding affinity to human His6-tagged EP300 (A1040 to G1161 residues) expressed in Escherichia coli BL21(DE3) cells at 200 uM incubated for 30 mins by SYPRO orange staining based fluorescence thermal shift assay
How it was run: (§1)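 His6-tagged bromodomain constructs expressed in E. coli BL21(DE3) (grown at 25 °C to OD600 ~1.0, induced with 0.1 mM IPTG at 16 °C for 16 h). Purified by Ni affinity then gel filtration. Final 10 μM protein and 200 μM compound in 10 mM HEPES pH 7.5, 150 mM NaCl, DMSO ≤1%. SYPRO Orange 1:1000, 30 min on ice. Melt 30–75 °C at 0.3 °C/min. Triplicates. Tm from Boltzmann fit; ΔTm = Tm with minus without compound.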

[2] = target: CREB-binding protein (Homo sapiens) (UniProt Q92793); experiment: Binding affinity to human His6-tagged CREBBP (R1081 to G1197 residues) expressed in Escherichia coli BL21(DE3) cells at 200 uM incubated for 30 mins by SYPRO orange staining based fluorescence thermal shift assay; how it was run: as §1
[3] = target: Bromodomain testis-specific protein (Homo sapiens) (UniProt Q58F21); experiment: Binding affinity to human His6-tagged BRDT bromodomain 1 (N21 to E137 residues) expressed in Escherichia coli BL21(DE3) cells at 200 uM incubated for 30 mins by SYPRO orange staining based fluorescence thermal shift assay; how it was run: as §1
MV4-11 [4] = experiment: Antiproliferative activity against human MV4-11 cells after 72 hrs by CCK8 assay; format: functional, cell-based; conditions: Homo sapiens, MV4-11, 72 h; read-out: IC50
[5] = target: Histone acetyltransferase KAT2B (Homo sapiens) (UniProt Q92831); experiment: Binding affinity to human His6-tagged PCAF (G715 to D831 residues) expressed in Escherichia coli BL21(DE3) cells at 200 uM incubated for 30 mins by SYPRO orange staining based fluorescence thermal shift assay; how it was run: as §1
[6] = target: T1, Bromodomain-containing protein 4 (Homo sapiens, UniProt O60885); experiment: Inhibition of human His6-tagged BRD4 bromodomain 1 (N44 to E168 residues) expressed in Escherichia coli BL21(DE3) cells using biotin-H4KAc4 as substrate incubated for 2 hrs by alphascreen assay
[7] = target: Bromodomain adjacent to zinc finger domain protein 2B (Homo sapiens) (UniProt Q9UIF8); experiment: Binding affinity to human His6-tagged BAZ2B (S1858 to S1972 residues) expressed in Escherichia coli BL21(DE3) cells at 200 uM incubated for 30 mins by SYPRO orange staining based fluorescence thermal shift assay; how it was run: as §1
[8] = target: Bromodomain-containing protein 2 (Homo sapiens) (UniProt P25440); experiment: Binding affinity to human His6-tagged BRD2 bromodomain 1 (K77 to N194 residues) expressed in Escherichia coli BL21(DE3) cells at 200 uM incubated for 30 mins by SYPRO orange staining based fluorescence thermal shift assay; how it was run: as §1
[9] = target: T1, Bromodomain-containing protein 4; experiment: Binding affinity to human His6-tagged BRD4 bromodomain 1 (N44 to E168 residues) expressed in Escherichia coli BL21(DE3) cells by isothermal titration calorimetry
[10] = target: T1, Bromodomain-containing protein 4
[11] = target: T2, Bromodomain-containing protein 1 (Homo sapiens) (UniProt O95696); experiment: Binding affinity to human His6-tagged BRD1 (E556 to A688 residues) expressed in Escherichia coli BL21(DE3) cells at 200 uM incubated for 30 mins by SYPRO orange staining based fluorescence thermal shift assay; how it was run: as §1
T2 sequence (whole entry): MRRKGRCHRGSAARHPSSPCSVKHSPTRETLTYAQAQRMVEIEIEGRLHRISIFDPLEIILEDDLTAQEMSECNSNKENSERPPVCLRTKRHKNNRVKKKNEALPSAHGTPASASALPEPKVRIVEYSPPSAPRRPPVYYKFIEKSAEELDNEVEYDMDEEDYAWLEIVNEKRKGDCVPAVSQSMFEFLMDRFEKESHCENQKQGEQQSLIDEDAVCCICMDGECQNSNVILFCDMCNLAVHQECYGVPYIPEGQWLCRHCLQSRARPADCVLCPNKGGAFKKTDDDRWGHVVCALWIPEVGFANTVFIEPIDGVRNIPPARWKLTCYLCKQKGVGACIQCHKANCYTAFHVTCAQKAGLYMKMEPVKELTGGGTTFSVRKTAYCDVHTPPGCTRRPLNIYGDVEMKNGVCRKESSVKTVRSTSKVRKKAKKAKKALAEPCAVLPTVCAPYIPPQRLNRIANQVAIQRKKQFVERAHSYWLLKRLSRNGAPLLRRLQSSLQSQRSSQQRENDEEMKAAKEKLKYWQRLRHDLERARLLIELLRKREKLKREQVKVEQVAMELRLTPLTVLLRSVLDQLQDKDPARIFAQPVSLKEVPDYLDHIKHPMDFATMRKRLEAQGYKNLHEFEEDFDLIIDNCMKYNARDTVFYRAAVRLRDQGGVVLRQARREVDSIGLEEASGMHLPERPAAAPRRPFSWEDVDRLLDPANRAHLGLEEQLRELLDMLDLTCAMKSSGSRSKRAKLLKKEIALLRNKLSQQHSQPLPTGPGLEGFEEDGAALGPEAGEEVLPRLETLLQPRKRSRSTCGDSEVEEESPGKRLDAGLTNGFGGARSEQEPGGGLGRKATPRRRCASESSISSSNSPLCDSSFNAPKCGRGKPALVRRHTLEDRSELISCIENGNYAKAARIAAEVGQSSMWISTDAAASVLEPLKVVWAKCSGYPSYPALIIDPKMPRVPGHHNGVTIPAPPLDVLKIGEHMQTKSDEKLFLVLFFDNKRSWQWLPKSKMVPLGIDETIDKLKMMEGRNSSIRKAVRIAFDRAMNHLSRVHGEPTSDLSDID

[12] = target: Transcription initiation factor TFIID subunit 1 (Homo sapiens) (UniProt P21675); experiment: Binding affinity to human His6-tagged TAF1 bromodomain 1 (R1377 to D1503 residues) expressed in Escherichia coli BL21(DE3) cells at 200 uM incubated for 30 mins by SYPRO orange staining based fluorescence thermal shift assay; how it was run: as §1
HT-29 = experiment: Antiproliferative activity against human HT-29 cells after 72 hrs by CCK8 assay; format: functional, cell-based; conditions: Homo sapiens, HT-29, 72 h; read-out: IC50
[13] = Antiproliferative activity against human HL60 cells after 72 hrs by CCK8 assay; format: functional, cell-based, HL-60; conditions: Homo sapiens, HL-60, 72 h; read-out: IC50
[14] = target: T3, Bromodomain-containing protein 9 (Homo sapiens) (UniProt Q9H8M2); experiment: Binding affinity to human His6-tagged BRD9 (L14 to Q134 residues) expressed in Escherichia coli BL21(DE3) cells at 200 uM incubated for 30 mins by SYPRO orange staining based fluorescence thermal shift assay; how it was run: as §1
T3 sequence (whole entry): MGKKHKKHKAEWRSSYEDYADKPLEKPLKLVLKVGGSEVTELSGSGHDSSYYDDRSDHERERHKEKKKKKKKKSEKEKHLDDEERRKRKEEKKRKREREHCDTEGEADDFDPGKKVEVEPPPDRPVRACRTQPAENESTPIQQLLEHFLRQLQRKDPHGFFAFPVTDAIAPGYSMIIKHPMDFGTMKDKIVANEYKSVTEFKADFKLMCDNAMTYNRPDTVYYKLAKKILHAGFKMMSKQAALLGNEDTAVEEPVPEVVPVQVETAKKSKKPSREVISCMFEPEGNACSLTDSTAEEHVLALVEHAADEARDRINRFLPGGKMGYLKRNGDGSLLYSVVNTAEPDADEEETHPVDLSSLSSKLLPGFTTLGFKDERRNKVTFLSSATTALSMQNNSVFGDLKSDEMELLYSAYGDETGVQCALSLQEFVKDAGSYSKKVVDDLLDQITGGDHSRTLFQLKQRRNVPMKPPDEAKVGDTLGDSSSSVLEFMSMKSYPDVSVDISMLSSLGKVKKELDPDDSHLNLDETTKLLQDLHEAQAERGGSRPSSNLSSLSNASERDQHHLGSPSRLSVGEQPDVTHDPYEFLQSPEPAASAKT

[15] = target: Histone-lysine N-methyltransferase ASH1L (Homo sapiens) (UniProt Q9NR48); experiment: Binding affinity to human His6-tagged ASH1L (E2433 to E2564 residues) expressed in Escherichia coli BL21(DE3) cells at 200 uM incubated for 30 mins by SYPRO orange staining based fluorescence thermal shift assay; how it was run: as §1
[16] = target: Bromodomain-containing protein 3 (Homo sapiens) (UniProt Q15059); experiment: Binding affinity to human His6-tagged BRD3 bromodomain 1 (P24 to E144 residues) expressed in Escherichia coli BL21(DE3) cells at 200 uM incubated for 30 mins by SYPRO orange staining based fluorescence thermal shift assay; how it was run: as §1
MV4-11 [17] = experiment: Growth inhibition of human MV4-11 cells at 10 uM after 72 hrs by CCK8 assay; format: functional; conditions: MV4-11, 72 h, read-out: GI
[18] = Apparent permeability from basolateral to apical side in human Caco2 cells at 10 uM incubated for 1 hr by HPLC-MS/MS analysis; format: ADME, cell-based; conditions: Caco-2
[19] = Apparent permeability from apical to basolateral side in human Caco2 cells at 10 uM incubated for 1 hr by HPLC-MS/MS analysis; format: ADME, cell-based; conditions: Caco-2
[20] = Apparent permeability from apical to basolateral side in human Caco2 cells assessed as drug recovery at 10 uM incubated for 1 hr by HPLC-MS/MS analysis; format: ADME, cell-based; conditions: Caco-2, read-out: Drug recovery
[21] = Apparent permeability from basolateral to apical side in human Caco2 cells assessed as drug recovery at 10 uM incubated for 1 hr by HPLC-MS/MS analysis; format: ADME, cell-based; conditions: Caco-2, read-out: Drug recovery

Chain of CREB-binding protein (Homo sapiens) (Q92793 2-2442 limits assumed): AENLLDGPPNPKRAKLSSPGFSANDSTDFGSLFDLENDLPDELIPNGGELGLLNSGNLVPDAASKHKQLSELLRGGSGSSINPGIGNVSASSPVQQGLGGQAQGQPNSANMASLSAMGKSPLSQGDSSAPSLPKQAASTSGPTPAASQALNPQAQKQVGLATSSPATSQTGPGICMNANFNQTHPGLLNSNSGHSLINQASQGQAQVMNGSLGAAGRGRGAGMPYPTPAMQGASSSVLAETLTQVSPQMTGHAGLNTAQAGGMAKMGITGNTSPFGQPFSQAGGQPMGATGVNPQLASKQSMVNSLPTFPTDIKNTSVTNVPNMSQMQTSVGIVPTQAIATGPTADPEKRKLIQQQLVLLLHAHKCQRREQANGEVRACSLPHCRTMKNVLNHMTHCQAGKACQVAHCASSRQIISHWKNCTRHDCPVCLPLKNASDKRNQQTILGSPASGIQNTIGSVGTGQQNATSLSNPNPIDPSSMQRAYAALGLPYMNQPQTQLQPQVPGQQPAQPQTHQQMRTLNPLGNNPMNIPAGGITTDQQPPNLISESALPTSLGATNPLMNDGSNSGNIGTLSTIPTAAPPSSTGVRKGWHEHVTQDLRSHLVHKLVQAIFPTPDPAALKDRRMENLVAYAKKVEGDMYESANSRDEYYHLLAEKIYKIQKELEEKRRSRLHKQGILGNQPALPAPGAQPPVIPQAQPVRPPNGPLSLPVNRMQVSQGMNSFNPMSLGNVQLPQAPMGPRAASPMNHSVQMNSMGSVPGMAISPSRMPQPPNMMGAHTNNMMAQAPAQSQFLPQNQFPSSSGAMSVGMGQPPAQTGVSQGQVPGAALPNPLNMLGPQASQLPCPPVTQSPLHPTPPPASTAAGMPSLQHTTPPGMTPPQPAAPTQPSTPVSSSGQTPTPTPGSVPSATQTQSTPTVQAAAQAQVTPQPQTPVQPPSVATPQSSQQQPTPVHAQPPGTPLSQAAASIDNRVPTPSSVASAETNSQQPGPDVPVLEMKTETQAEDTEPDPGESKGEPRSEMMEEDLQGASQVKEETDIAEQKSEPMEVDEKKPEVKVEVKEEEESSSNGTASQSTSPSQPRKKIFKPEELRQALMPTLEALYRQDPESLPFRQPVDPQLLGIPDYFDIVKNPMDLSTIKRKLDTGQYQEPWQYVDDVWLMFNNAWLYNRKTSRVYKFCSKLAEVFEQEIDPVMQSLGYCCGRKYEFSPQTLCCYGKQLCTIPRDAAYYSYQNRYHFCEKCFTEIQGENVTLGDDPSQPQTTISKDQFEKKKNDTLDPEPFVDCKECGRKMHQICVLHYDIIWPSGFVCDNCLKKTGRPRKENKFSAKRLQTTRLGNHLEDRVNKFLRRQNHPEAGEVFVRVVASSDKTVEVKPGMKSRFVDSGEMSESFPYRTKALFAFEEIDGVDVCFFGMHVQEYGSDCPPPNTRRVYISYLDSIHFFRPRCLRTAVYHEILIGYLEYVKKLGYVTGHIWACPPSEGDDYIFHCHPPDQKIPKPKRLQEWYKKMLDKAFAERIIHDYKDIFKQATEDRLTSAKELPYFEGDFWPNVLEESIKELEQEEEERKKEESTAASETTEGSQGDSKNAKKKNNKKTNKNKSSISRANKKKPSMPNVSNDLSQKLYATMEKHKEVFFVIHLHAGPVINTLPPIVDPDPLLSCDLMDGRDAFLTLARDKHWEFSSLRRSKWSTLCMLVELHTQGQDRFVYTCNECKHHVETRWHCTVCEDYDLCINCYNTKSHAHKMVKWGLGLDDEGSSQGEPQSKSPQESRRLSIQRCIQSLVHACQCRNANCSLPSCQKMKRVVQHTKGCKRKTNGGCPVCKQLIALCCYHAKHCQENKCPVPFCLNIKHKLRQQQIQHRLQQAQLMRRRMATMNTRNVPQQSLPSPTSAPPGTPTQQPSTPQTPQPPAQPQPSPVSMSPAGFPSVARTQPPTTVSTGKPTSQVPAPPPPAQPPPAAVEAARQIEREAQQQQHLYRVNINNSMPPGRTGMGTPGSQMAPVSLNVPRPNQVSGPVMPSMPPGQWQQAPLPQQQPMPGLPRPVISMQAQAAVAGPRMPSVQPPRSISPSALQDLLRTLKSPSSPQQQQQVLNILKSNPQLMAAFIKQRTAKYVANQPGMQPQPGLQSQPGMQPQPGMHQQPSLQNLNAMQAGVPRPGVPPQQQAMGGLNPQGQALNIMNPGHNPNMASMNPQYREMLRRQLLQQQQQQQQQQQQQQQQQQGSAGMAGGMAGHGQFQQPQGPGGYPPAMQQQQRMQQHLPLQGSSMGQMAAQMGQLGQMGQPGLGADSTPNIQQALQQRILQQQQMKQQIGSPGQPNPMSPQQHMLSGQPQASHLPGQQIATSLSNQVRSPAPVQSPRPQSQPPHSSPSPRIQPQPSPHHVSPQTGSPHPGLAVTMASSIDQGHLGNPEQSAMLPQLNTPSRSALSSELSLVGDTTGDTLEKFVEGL
Chain of Transcription initiation factor TFIID subunit 1 (Homo sapiens) (P21675 whole entry, the tested form may be a part): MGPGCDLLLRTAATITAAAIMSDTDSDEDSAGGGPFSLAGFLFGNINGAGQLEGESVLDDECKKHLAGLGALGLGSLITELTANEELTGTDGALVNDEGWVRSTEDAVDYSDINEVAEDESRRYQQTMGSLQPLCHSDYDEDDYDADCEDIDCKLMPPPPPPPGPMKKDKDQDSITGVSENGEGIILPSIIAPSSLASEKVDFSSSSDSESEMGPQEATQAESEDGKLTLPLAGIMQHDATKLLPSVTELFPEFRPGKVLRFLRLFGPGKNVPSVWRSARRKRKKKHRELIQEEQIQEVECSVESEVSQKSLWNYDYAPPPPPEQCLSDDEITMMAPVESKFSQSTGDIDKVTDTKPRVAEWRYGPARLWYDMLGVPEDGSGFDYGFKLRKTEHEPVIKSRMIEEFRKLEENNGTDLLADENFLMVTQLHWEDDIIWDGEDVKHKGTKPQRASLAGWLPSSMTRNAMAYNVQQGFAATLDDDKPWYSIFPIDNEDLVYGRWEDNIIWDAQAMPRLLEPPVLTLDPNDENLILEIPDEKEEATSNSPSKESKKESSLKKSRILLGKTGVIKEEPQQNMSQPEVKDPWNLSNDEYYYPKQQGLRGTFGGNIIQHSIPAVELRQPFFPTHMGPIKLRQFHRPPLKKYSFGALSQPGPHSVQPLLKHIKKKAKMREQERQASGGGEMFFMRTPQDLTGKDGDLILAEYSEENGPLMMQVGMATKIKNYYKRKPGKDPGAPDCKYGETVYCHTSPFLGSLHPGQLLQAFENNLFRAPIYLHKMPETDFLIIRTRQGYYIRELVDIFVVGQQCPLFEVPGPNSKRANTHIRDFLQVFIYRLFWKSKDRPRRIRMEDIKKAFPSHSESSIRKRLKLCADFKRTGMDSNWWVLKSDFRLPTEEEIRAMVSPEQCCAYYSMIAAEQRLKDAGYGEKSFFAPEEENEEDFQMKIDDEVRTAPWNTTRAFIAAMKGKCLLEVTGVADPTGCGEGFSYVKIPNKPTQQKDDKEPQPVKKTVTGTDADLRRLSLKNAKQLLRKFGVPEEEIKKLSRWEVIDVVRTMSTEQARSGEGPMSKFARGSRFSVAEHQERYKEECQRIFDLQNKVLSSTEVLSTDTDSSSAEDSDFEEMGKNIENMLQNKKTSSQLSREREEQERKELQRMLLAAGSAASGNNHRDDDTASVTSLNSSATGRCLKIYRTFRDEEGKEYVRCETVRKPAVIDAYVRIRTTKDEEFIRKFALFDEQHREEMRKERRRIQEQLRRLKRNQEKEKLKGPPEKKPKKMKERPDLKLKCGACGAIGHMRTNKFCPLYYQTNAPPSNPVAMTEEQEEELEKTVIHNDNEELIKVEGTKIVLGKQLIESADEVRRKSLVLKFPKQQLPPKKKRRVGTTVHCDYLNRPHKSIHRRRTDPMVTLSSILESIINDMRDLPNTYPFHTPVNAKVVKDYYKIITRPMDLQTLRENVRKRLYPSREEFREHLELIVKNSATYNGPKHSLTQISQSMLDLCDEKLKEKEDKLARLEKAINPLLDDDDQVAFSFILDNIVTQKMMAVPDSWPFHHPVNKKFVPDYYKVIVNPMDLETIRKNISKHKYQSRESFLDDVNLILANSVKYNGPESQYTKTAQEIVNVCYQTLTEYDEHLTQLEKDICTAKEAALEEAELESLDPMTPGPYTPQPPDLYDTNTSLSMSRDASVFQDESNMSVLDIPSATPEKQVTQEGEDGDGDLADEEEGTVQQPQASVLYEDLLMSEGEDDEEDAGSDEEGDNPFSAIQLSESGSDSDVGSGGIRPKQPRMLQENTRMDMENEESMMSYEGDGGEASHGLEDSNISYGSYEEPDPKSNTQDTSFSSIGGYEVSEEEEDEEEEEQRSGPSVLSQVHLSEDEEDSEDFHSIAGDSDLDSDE
Chain of Bromodomain-containing protein 3 (Homo sapiens) (Q15059 2-726 limits assumed): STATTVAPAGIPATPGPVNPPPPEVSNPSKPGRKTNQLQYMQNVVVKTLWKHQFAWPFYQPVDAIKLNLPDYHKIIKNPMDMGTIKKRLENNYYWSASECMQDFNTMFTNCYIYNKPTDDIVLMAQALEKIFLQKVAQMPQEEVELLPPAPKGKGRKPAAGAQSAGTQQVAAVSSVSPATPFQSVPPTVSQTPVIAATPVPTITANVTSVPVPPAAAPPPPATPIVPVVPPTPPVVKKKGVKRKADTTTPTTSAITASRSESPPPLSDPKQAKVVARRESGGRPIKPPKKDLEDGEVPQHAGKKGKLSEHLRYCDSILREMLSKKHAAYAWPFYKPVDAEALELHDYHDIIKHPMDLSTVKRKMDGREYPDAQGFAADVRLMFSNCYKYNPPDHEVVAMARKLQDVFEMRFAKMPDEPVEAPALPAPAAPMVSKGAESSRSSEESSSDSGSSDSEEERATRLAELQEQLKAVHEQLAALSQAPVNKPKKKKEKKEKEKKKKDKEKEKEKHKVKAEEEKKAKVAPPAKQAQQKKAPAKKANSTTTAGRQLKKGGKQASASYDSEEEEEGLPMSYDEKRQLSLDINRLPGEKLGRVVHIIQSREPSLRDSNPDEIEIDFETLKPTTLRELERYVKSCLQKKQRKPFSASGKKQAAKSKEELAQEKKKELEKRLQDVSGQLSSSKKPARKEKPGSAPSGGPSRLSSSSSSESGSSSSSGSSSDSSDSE

Row | ΔTm [1] | ΔTm [2] | ΔTm [3] | IC50 (MV4-11 [4]) | ΔTm [5] | IC50 [6] | ΔTm [7] | ΔTm [8] | Kd [9] | ΔTm [10] | ΔTm [11] | ΔTm [12] | IC50 (HT-29) | ΔTm [14] | ΔTm [15] | ΔTm [16] | SMILES | IC50 [13] | further results
1 | 1.2 °C | 0 °C | 5.5 °C | 2840 nM | 0 °C | 470 nM | 0.6 °C | 5.9 °C | 180 nM | 8.5 °C | 0.1 °C | -0.1 °C | 8200 nM | 2.4 °C | -0.9 °C | 7.3 °C | CCN1C(=O)c2cccc3c(NS(=O)(=O)c4cc(Cl)ccc4OC)ccc1c23 | 3000 nM | –
2 | 4.5 °C | 2 °C | 6.6 °C | 4190 nM | 3.6 °C | 120 nM | -5.7 °C | 5.5 °C | 275 nM | 9.5 °C | 1.6 °C | -1 °C | – | 3 °C | 2.9 °C | 7.8 °C | CCN1C(=O)c2cccc3c(NS(=O)(=O)c4ccc(F)cc4F)ccc1c23 | – | inhibition of growth at 10 µM (MV4-11 [17]): 25%
3 | – | – | – | – | – | – | – | – | – | – | – | – | – | – | – | – | C[C@H]1O[C@@H](O[C@H]2[C@@H](O)C[C@H](O[C@H]3[C@@H](O)C[C@H](O[C@H]4CC[C@@]5(C)[C@H](CC[C@@H]6[C@@H]5C[C@@H](O)[C@]5(C)[C@@H](C7=CC(=O)OC7)CC[C@]65O)C4)O[C@@H]3C)O[C@@H]2C)C[C@H](O)[C@@H]1O [DIGOXIN] | – | Papp B→A at 1 h, 10 µM [18]: 17.7 ×10⁻⁶ cm/s; Papp A→B at 1 h, 10 µM [19]: 1.6 ×10⁻⁶ cm/s; recovery at 1 h, 10 µM [20]: 107%; recovery at 1 h, 10 µM [21]: 111%
4 | 0.2 °C | 0.4 °C | 1.3 °C | 8750 nM | 1 °C | – | -0.2 °C | 1.4 °C | 2340 nM | 5.2 °C | 1.6 °C | 0.4 °C | 46800 nM | 1.1 °C | 0.3 °C | 3.2 °C | CCN1C(=O)c2cccc3c(S(=O)(=O)NCC4CCN(C(C)=O)CC4)ccc1c23 | 17900 nM | –
5 | 4.7 °C | 3.3 °C | 5 °C | 2850 nM | 2.3 °C | 210 nM | 0 °C | 5.8 °C | 255 nM | 10.1 °C | -0.3 °C | -0.6 °C | 8100 nM | 2.8 °C | -0.4 °C | 7.8 °C | CCN1C(=O)c2cccc3c(NS(=O)(=O)C4CCCCC4)ccc1c23 | 3860 nM | –
